According to PMC8923172 (Antimicrobial Agents and Chemotherapy, 2022):
Marks after values point to notes of the source that are not given here. Residues, ends and D or L forms follow the SMILES beside them.

Tests used:
[1] = Hematology of cynomolgus monkeys at the end of treatment; format: in vivo; details: male, median (IQR)
Method in brief: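 GLP 10-day study in male and female cynomolgus monkeys (n = 3-5/sex/group) dosed once daily with 0 (placebo), 5, 10 or 15 mg/kg test compound by i.v. infusion over 60 ± 5 min. Hematology, serum chemistry and coagulation were taken at end of treatment and reported as median (IQR). Dose groups were compared by Kruskal-Wallis with Dunn's multiple comparison test.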

[2] = Single- and multiple-dose i.v. pharmacokinetics in cynomolgus monkeys; format: in vivo, cynomolgus monkeys (Macaca fascicularis); details: for Cmax: 1-h i.v. infusion; for Cmax / AUC0-∞ / AUCτ / CL / λz / Vss / MRT: mean (SD); for MRT: MRTinf
[3] = both, cynomolgus monkey, plasma, iv, 15 mg/kg/day

For CC[C@H](C)[C@@H]1NC(=O)[C@@H]2CSSC[C@H](NC(=O)[C@H](CCCNC(=N)N)NC(=O)[C@@H]3CSSC[C@H](NC1=O)C(=O)N[C@@H]([C@@H](C)O)C(=O)N[C@@H](CCCNC(=N)N)C(=O)NCC(=O)N[C@@H](Cc1ccccc1)C(=O)N3)C(=O)N[C@@H](CC(C)C)C(=O)N[C@H]1CSSC[C@H](NC(=O)[C@H](C(C)C)NC(=O)CNC(=O)[C@H](CCCNC(=N)N)NC(=O)[C@H](CCCNC(=N)N)NC1=O)C(=O)N[C@@H](CCCNC(=N)N)C(=O)N2 [RTD-1, Rhesus theta (θ) defensin-1] (HELM PEPTIDE1{G.F.C.R.C.L.C.R.R.G.V.C.R.C.I.C.T.R}$PEPTIDE1,PEPTIDE1,3:R3-16:R3|PEPTIDE1,PEPTIDE1,5:R3-14:R3|PEPTIDE1,PEPTIDE1,7:R3-12:R3|PEPTIDE1,PEPTIDE1,1:R1-18:R2$$$V2.0), the “Neutrophils, absolute” value ([1]; 10 mg/kg/day) was 4.31 (1.38) 10^3/mm^3, the Platelets ([1]; 10 mg/kg/day) was 450.00 (114.00) 10^3/mm^3 and the RBC ([1]; 10 mg/kg/day) was 6.35 (0.58) 10^6/mm^3. For the same compound, the RDW ([1]; 10 mg/kg/day) was 17.20 (1.35) %, the “Reticulocytes, absolute” value ([1]; 10 mg/kg/day) was 60.00 (71.70) 10^9/L and the WBC ([1]; 10 mg/kg/day) was 11.00 (1.75) 10^3/mm^3. The “Basophils, absolute” value ([1]; 15 mg/kg/day) was 0.11 (0.10) 10^3/mm^3, the “Eosinophils, absolute” value ([1]; 15 mg/kg/day) was 0.39 (0.70) 10^3/mm^3 and the Hematocrit ([1]; 15 mg/kg/day) was 38.40 (2.30) %. The Hemoglobin ([1]; 15 mg/kg/day) was 11.10 (0.90) g/dL, the “LUC, absolute” value ([1]; 15 mg/kg/day) was 0.17 (0.11)^c 10^3/mm^3 and the “Lymphocytes, absolute” value ([1]; 15 mg/kg/day) was 4.78 (2.17) 10^3/mm^3. For the same compound, the MCH ([1]; 15 mg/kg/day) was 20.20 (0.90) pg, the MCHC ([1]; 15 mg/kg/day) was 28.90 (1.20) g/dL and the MCV ([1]; 15 mg/kg/day) was 71.20 (3.40) fL. The “Monocytes, absolute” value ([1]; 15 mg/kg/day) was 1.10 (0.74) 10^3/mm^3, the “Neutrophils, absolute” value ([1]; 15 mg/kg/day) was 7.62 (9.59) 10^3/mm^3 and the Platelets ([1]; 15 mg/kg/day) was 634.00 (42.00)^d 10^3/mm^3. The RBC ([1]; 15 mg/kg/day) was 5.56 (0.40) 10^6/mm^3, the RDW ([1]; 15 mg/kg/day) was 14.80 (0.80) % and the “Reticulocytes, absolute” value ([1]; 15 mg/kg/day) was 69.10 (47.50) 10^9/L. For the same compound, the WBC ([1]; 15 mg/kg/day) was 14.90 (12.80) 10^3/mm^3, the Cmax ([2]; 0.3 mg/kg Day 1, n=2) was 582 (109) ng/mL and the “AUC0-∞” value ([2]; 0.3 mg/kg Day 1, n=2) was 617 (137) ng · h/mL. For the same compound, the AUCτ ([2]; 0.3 mg/kg Day 1, n=2) was 591 (145) ng · h/mL, the CL ([2]; 0.3 mg/kg Day 1, n=2) was 498 (111) mL/h/kg and the λz ([2]; 0.3 mg/kg Day 1, n=2) was 0.523 (0.119) h^−1. For the same compound, the Cmax ([2]; 1 mg/kg Day 1, n=2) was 2,560 (820) ng/mL, the “AUC0-∞” value ([2]; 1 mg/kg Day 1, n=2) was 3,875 (973) ng · h/mL and the AUCτ ([2]; 1 mg/kg Day 1, n=2) was 3,818 (961) ng · h/mL. For the same compound, the CL ([2]; 1 mg/kg Day 1, n=2) was 266 (66.9) mL/h/kg, the λz ([2]; 1 mg/kg Day 1, n=2) was 0.251 (0.035) h^−1 and the AUCτ ([2]; 3 mg/kg Day 1, n=2) was 10,334 (2,239) ng · h/mL. For the same compound, the λz ([2]; 3 mg/kg Day 1, n=2) was 0.078 (0.017) h^−1, the Cmax ([2]; 5 mg/kg Day 1, n=6) was 10,700 (2,455) ng/mL and the AUCτ ([2]; 5 mg/kg Day 1, n=6) was 27,160 (4,286) ng · h/mL. For the same compound, the λz ([2]; 5 mg/kg Day 1, n=6) was 0.323 (0.016) h^−1, the AUCτ ([2]; 5 mg/kg Day 10, n=6) was 38,936 (9,829) ng · h/mL and the CL ([2]; 5 mg/kg Day 10, n=6) was 136 (36.5)# mL/h/kg. For the same compound, the λz ([2]; 5 mg/kg Day 10, n=6) was 0.157 (0.009)# h^−1, the “accumulation: mean AUCτ day 10 vs mean AUC0-∞ day 1” value ([2]; 5 mg/kg/day) was “approximately 1.4 fold” and the Cmax ([2]; 10 mg/kg Day 1, n=8) was 26,675 (8,240) ng/mL. For the same compound, the AUCτ ([2]; 10 mg/kg Day 1, n=8) was 76,083 (23,562) ng · h/mL, the CL ([2]; 10 mg/kg Day 1, n=8) was 143 (48.2)* mL/h/kg and the λz ([2]; 10 mg/kg Day 1, n=8) was 0.192 (0.034)* h^−1. The AUCτ ([2]; 10 mg/kg Day 10, n=6) was 117,529 (26,077) ng · h/mL, the CL ([2]; 10 mg/kg Day 10, n=6) was 88.5 (18.5)* mL/h/kg and the Vss ([2]; 10 mg/kg Day 10, n=6) was 624 (88.2) mL/kg. The λz ([2]; 10 mg/kg Day 10, n=6) was 0.120 (0.018)* h^−1, the “accumulation: mean AUCτ day 10 vs mean AUC0-∞ day 1” value ([2]; 10 mg/kg/day) was ~1.5 fold and the Cmax ([2]; 15 mg/kg Day 1, n=12) was 46,458 (15,247)† ng/mL. For the same compound, the AUCτ ([2]; 15 mg/kg Day 1, n=12) was 138,135 (34,942) ng · h/mL, the CL ([2]; 15 mg/kg Day 1, n=12) was 114 (25.7) mL/h/kg and the Vss ([2]; 15 mg/kg Day 1, n=12) was 629 (176)† mL/kg. For the same compound, the λz ([2]; 15 mg/kg Day 1, n=12) was 0.149 (0.019)† h^−1, the AUCτ ([2]; 15 mg/kg Day 4, n=2) was 139,595 (2,366) ng · h/mL and the λz ([2]; 15 mg/kg Day 4, n=2) was 0.072 (0.020) h^−1. For the same compound, the AUCτ ([2]; 15 mg/kg Day 7, n=2) was 154,149 (12,406) ng · h/mL, the λz ([2]; 15 mg/kg Day 7, n=2) was 0.071 (0.017) h^−1 and the Cmax ([2]; 15 mg/kg Day 10, n=9) was 32,233 (13,933)† ng/mL. The AUCτ ([2]; 15 mg/kg Day 10, n=9) was 173,315 (67,934) ng · h/mL, the Vss ([2]; 15 mg/kg Day 10, n=9) was 1,139 (411)† mL/kg and the λz ([2]; 15 mg/kg Day 10, n=9) was 0.078 (0.020)† h^−1. It also gave an MRT ([2]; both, cynomolgus monkey, plasma, iv, 0.3 mg/kg, 0.3 mg/kg Day 1, n=2) of 1.24 h, an MRT ([2]; both, cynomolgus monkey, plasma, iv, 1 mg/kg, 1 mg/kg Day 1, n=2) of 1.82 h and an MRT ([2]; both, cynomolgus monkey, plasma, iv, 3 mg/kg, 3 mg/kg Day 1, n=2) of 4.3 h. The MRT ([2]; both, cynomolgus monkey, plasma, iv, 5 mg/kg, 5 mg/kg Day 1, n=6) was 2.94 h, the MRT ([2]; both, cynomolgus monkey, plasma, iv, 5 mg/kg, 5 mg/kg Day 10, n=6) was 4.84 h and the MRT ([2]; both, cynomolgus monkey, plasma, iv, 10 mg/kg, 10 mg/kg Day 1, n=8) was 4.4 h. It also gave an MRT ([2]; both, cynomolgus monkey, plasma, iv, 10 mg/kg, 10 mg/kg Day 10, n=6) of 7.2 h, an MRT ([2]; both, cynomolgus monkey, plasma, iv, 15 mg/kg, 15 mg/kg Day 1, n=12) of 5.48 h and an MRT ([2]; both, cynomolgus monkey, plasma, iv, 15 mg/kg, 15 mg/kg Day 4, n=2) of 11.8 h. It also gave an MRT ([2]; both, cynomolgus monkey, plasma, iv, 15 mg/kg, 15 mg/kg Day 7, n=2) of 12.3 h, an MRT ([2]; both, cynomolgus monkey, plasma, iv, 15 mg/kg, 15 mg/kg Day 10, n=9) of 12 h and a level at 288 h [2, 3] of 537 ng/mL. For the same compound, the level at 576 h [2, 3] was 12.5 ng/mL and the “time plasma concentrations detectable post-end of infusion” value ([2]; single dose of 0.3 or 1 mg/kg) was “up to 12 h”.
